Data from ChEMBL document CHEMBL2331304, “N1,N3-disubstituted uracils as nonnucleoside inhibitors of HIV-1 reverse transcriptase” (Bioorg Med Chem, 2013).
pEC50, pKi: −log10 of the molar value. The source made the active and inactive calls. The rule behind the calls is not given here.

Columns and labels:
[1] = system: Human immunodeficiency virus 1; test: Antiviral activity against HIV1 3B infected in human MT4 cells assessed as inhibition of virus-induced cytopathic effect after 4 days by MTT assay; type: functional, organism-based; settings: Human immunodeficiency virus 1, 3B, MT4, 96 h
Summary of the method: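 HIV-1 in MT-4 cells at 1 × 10^5 cells/ml, infected at MOI 0.02 (virus stock titrated as CCID50), then plated immediately onto varying compound concentrations. After 4 days at 37 °C, viable cells counted by MTT.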

[2] = system: Influenza B virus; test: Antiviral activity against influenza B virus; type: functional, organism-based
[3] = system: MT4; test: Cytotoxicity against human MT4 cells after 4 days by MTT assay; type: cell-based; settings: mt4, 96 h
[4] = system: Feline coronavirus; test: Antiviral activity against Feline coronavirus; type: functional, organism-based
[5] = system: Coxsackievirus B4; test: Antiviral activity against Coxsackievirus B4; type: functional, organism-based
[6] = target: Human immunodeficiency virus type 1 reverse transcriptase (Human immunodeficiency virus 1, UniProt Q72547); test: Non-competitive inhibition of wild type HIV1 reverse transcriptase p66/p51 after 30 mins by liquid scintillation counting
[7] = system: Human alphaherpesvirus 1; test: Antiviral activity against Human herpesvirus 1; type: functional, organism-based
Summary of the method: (§1)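 Confluent HEL, Vero, HeLa or MDCK monolayers (cell type per virus not specified) were inoculated with 100 CCID50 of virus, with a range of compound concentrations. Strains were HSV-1 KOS and TK− ACV-resistant KOS, HSV-2 Lyons and G, and HCMV AD-169 and Davis. Cytopathicity or plaques were scored once complete in untreated infected controls.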

[8] = system: Respiratory syncytial virus; test: Antiviral activity against Respiratory syncytial virus; type: functional, organism-based
[9] = system: Human alphaherpesvirus 3; test: Antiviral activity against Varicella zoster virus; type: functional, organism-based
Summary of the method: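 VZV strain Oka and the TK− strain 07-1 were inoculated at 20 PFU onto confluent cell monolayers in the presence of varying compound concentrations. Plaque formation was recorded once complete in untreated infected controls.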

[10] = system: Human alphaherpesvirus 2; test: Antiviral activity against Human herpesvirus 2; type: functional, organism-based; summary of the method: as §1
[11] = system: Sindbis virus; test: Antiviral activity against Sindbis virus; type: functional, organism-based
[12] = system: Mammalian orthoreovirus 1; test: Antiviral activity against Reovirus 1; type: functional, organism-based
[13] = system: Influenza A virus; test: Antiviral activity against Influenza A virus H1N1; type: functional, organism-based
[14] = system: Human respirovirus 3; test: Antiviral activity against Parainfluenza virus 3; type: functional, organism-based
[15] = system: Punta Toro virus; test: Antiviral activity against Punta Toro virus; type: functional, organism-based
[16] = system: Vaccinia virus; test: Antiviral activity against Vaccinia virus; type: functional, organism-based; settings: Orthopoxvirus vaccinia
[17] = system: Influenza A virus; test: Antiviral activity against Influenza A virus H3N2; type: functional, organism-based
[18] = system: Vesicular stomatitis virus; test: Antiviral activity against Vesicular stomatitis virus; type: functional, organism-based

Cc1ccc(OCCn2cc(C)c(=O)n(Cc3ccccc3)c2=O)cc1
pEC50 [1]: < 3.45 | Activity [2]: inactive | CC50 [3]: > 356 µM | Activity [4]: inactive | Activity [5]: inactive | pKi [6]: 6.00 | Activity [7]: inactive | Activity [8]: inactive | Activity [9]: inactive | Activity [10]: inactive | Activity [11]: inactive | Activity [12]: inactive | Activity [13]: inactive | Activity [14]: inactive | Activity [15]: inactive | Activity [16]: inactive | Activity [17]: inactive | Activity [18]: inactive

Cc1cc(C)cc(OCCn2ccc(=O)n(Cc3ccccc3)c2=O)c1
pEC50 [1]: < 4.34 | Activity [2]: inactive | CC50 [3]: 46 µM | Activity [4]: inactive | Activity [5]: inactive | pKi [6]: < 4.00 | Activity [7]: inactive | Activity [8]: inactive | Activity [9]: inactive | Activity [10]: inactive | Activity [11]: inactive | Activity [12]: inactive | Activity [13]: inactive | Activity [14]: inactive | Activity [15]: inactive | Activity [16]: inactive | Activity [17]: inactive | Activity [18]: inactive

O=c1ccn(CCOc2ccc3ccccc3c2)c(=O)n1Cc1ccccc1
pEC50 [1]: < 4.43 | Activity [2]: inactive | CC50 [3]: 37 µM | Activity [4]: inactive | Activity [5]: inactive | pKi [6]: 6.00 | Activity [7]: inactive | Activity [8]: inactive | Activity [9]: inactive | Activity [10]: inactive | Activity [11]: inactive | Activity [12]: inactive | Activity [13]: inactive | Activity [14]: inactive | Activity [15]: inactive | Activity [16]: inactive | Activity [17]: inactive | Activity [18]: inactive

O=c1ccn(CCOc2ccc(Cl)cc2)c(=O)n1Cc1ccccc1
pEC50 [1]: < 4.44 | Activity [2]: inactive | CC50 [3]: 36 µM | Activity [4]: inactive | Activity [5]: inactive | pKi [6]: 4.66 | Activity [7]: inactive | Activity [8]: inactive | Activity [9]: inactive | Activity [10]: inactive | Activity [11]: inactive | Activity [12]: inactive | Activity [13]: inactive | Activity [14]: inactive | Activity [15]: inactive | Activity [16]: inactive | Activity [17]: inactive | Activity [18]: inactive

Cc1ccnc2c1NC(=O)c1cccnc1N2C1CC1 [NEVIRAPINE]
pEC50 [1]: 7.32 | CC50 [3]: > 4 µM

Cc1ccc(OCCn2ccc(=O)n(CCc3ccccc3)c2=O)cc1
pEC50 [1]: < 3.89 | Activity [2]: inactive | CC50 [3]: 129 µM | Activity [4]: inactive | Activity [5]: inactive | pKi [6]: 5.19 | Activity [7]: inactive | Activity [8]: inactive | Activity [9]: inactive | Activity [10]: inactive | Activity [11]: inactive | Activity [12]: inactive | Activity [13]: inactive | Activity [14]: inactive | Activity [15]: inactive | Activity [16]: inactive | Activity [17]: inactive | Activity [18]: inactive

Cc1ccccc1OCCn1ccc(=O)n(Cc2ccccc2)c1=O
pEC50 [1]: < 3.93 | Activity [2]: inactive | CC50 [3]: 117 µM | Activity [4]: inactive | Activity [5]: inactive | pKi [6]: < 4.00 | Activity [7]: inactive | Activity [8]: inactive | Activity [9]: inactive | Activity [10]: inactive | Activity [11]: inactive | Activity [12]: inactive | Activity [13]: inactive | Activity [14]: inactive | Activity [15]: inactive | Activity [16]: inactive | Activity [17]: inactive | Activity [18]: inactive

CC(C)(C)c1ccc(OCCn2ccc(=O)n(Cc3ccccc3)c2=O)cc1
pEC50 [1]: < 4.20 | Activity [2]: inactive | CC50 [3]: 63 µM | Activity [4]: inactive | Activity [5]: inactive | pKi [6]: 4.82 | Activity [7]: inactive | Activity [8]: inactive | Activity [9]: inactive | Activity [10]: inactive | Activity [11]: inactive | Activity [12]: inactive | Activity [13]: inactive | Activity [14]: inactive | Activity [15]: inactive | Activity [16]: inactive | Activity [17]: inactive | Activity [18]: inactive

Cc1ccc(Cn2c(=O)ccn(CCOc3ccc(C)cc3)c2=O)cc1
pEC50 [1]: < 3.60 | Activity [2]: inactive | CC50 [3]: 250 µM | Activity [4]: inactive | Activity [5]: inactive | pKi [6]: 4.33 | Activity [7]: inactive | Activity [8]: inactive | Activity [9]: inactive | Activity [10]: inactive | Activity [11]: inactive | Activity [12]: inactive | Activity [13]: inactive | Activity [14]: inactive | Activity [15]: inactive | Activity [16]: inactive | Activity [17]: inactive | Activity [18]: inactive

Cc1ccc(OCCn2ccc(=O)n(Cc3c(C)cc(C)cc3C)c2=O)cc1
pEC50 [1]: < 3.88 | Activity [2]: inactive | CC50 [3]: 133 µM | Activity [4]: inactive | Activity [5]: inactive | pKi [6]: < 4.00 | Activity [7]: inactive | Activity [8]: inactive | Activity [9]: inactive | Activity [10]: inactive | Activity [11]: inactive | Activity [12]: inactive | Activity [13]: inactive | Activity [14]: inactive | Activity [15]: inactive | Activity [16]: inactive | Activity [17]: inactive | Activity [18]: inactive

Cc1ccc(OCCn2c(=O)n(Cc3ccccc3)c(=O)c3ccccc32)cc1
pEC50 [1]: < 4.60 | Activity [2]: inactive | CC50 [3]: 25 µM | Activity [4]: inactive | Activity [5]: inactive | pKi [6]: 6.00 | Activity [7]: inactive | Activity [8]: inactive | Activity [9]: inactive | Activity [10]: inactive | Activity [11]: inactive | Activity [12]: inactive | Activity [13]: inactive | Activity [14]: inactive | Activity [15]: inactive | Activity [16]: inactive | Activity [17]: inactive | Activity [18]: inactive

Cc1ccc(OCCn2ccc(=O)n(Cc3ccccc3C)c2=O)cc1
pEC50 [1]: < 4.34 | Activity [2]: inactive | CC50 [3]: 46 µM | Activity [4]: inactive | Activity [5]: inactive | pKi [6]: < 4.00 | Activity [7]: inactive | Activity [8]: inactive | Activity [9]: inactive | Activity [10]: inactive | Activity [11]: inactive | Activity [12]: inactive | Activity [13]: inactive | Activity [14]: inactive | Activity [15]: inactive | Activity [16]: inactive | Activity [17]: inactive | Activity [18]: inactive
